Laboratory results taken from ChEMBL document CHEMBL3826882, “Discovery of 1-((2R,4aR,6R,7R,7aR)-2-Isopropoxy-2-oxidodihydro-4H,6H-spiro[furo[3,2-d][1,3,2]dioxaphosphinine-7,2'-oxetan]-6-yl)pyrimidine-2,4(1H,3H)-dione (JNJ-54257099), a 3'-5'-Cyclic Phosphate Ester Prodrug of 2'-Deoxy-2'-Spirooxetane Uridine Triphosphate Useful for HCV Inhibition” (J Med Chem, 2016).
One block for each compound: values may come before it.

Key:
[1] = Drug level in dog primary hepatocytes treated with JNJ-54257099 at 2 to 62.5 uM after 4 hrs using radiolabeled compound by LC-MS/MS analysis; assay type: ADME, cell-based, Canis lupus familiaris, Hepatocyte
Procedure, shortened: (§1)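 Study A: primary cultured hepatocytes (mouse, rat, dog, human) incubated with 2 or 62.5 µM 5'-[3H]-labelled prodrug for 4 and 24 h. Cell lysates were analysed for triphosphate. Supernatants were protein-precipitated and profiled by HPLC with radioactivity detection. Cyclic monophosphate was also assessed by LC/MS/MS.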

Hepatocyte [2] = experiment: Drug level in human hepatocytes treated with JNJ-54257099 in presence of PDE4 inhibitor rolipram by LC-MS/MS analysis; assay type: ADME, cell-based
Hepatocyte [3] = experiment: Drug level in human hepatocytes treated with JNJ-54257099 in presence of pan-PDE inhibitor ibudilast by LC-MS/MS analysis; assay type: ADME, cell-based
Hepatocyte [4] = experiment: Drug level in rat primary hepatocytes treated with JNJ-54257099 at 2 to 62.5 uM after 24 hrs using radiolabeled compound by LC-MS/MS analysis; assay type: ADME, cell-based; procedure, shortened: as §1
Hepatocyte [5] = experiment: Drug level in human hepatocytes treated with JNJ-54257099 in presence of CYP2C8 and CYP2C9 inhibitor montelukast by LC-MS/MS analysis; assay type: ADME, cell-based
Hepatocyte [6] = experiment: Drug level in human primary hepatocyte supernatant treated with JNJ-54257099 at 2 to 62.5 uM after 4 to 24 hrs using radiolabeled compound by HPLC analysis; assay type: ADME, cell-based; details: hepatocytes; procedure, shortened: as §1
[7] = Drug level in dog primary hepatocyte supernatant treated with JNJ-54257099 at 2 to 62.5 uM after 4 to 24 hrs using radiolabeled compound by HPLC analysis; assay type: ADME, cell-based, Canis lupus familiaris; details: hepatocytes; procedure, shortened: as §1
Hepatocyte [8] = experiment: Drug level in rat primary hepatocyte supernatant treated with JNJ-54257099 at 2 to 62.5 uM after 4 to 24 hrs using radiolabeled compound by HPLC analysis; assay type: ADME, cell-based; details: hepatocytes; procedure, shortened: as §1
Hepatocyte [9] = experiment: Drug level in mouse primary hepatocyte supernatant treated with JNJ-54257099 at 2 to 62.5 uM after 4 to 24 hrs using radiolabeled compound by HPLC analysis; assay type: ADME, cell-based; details: hepatocytes; procedure, shortened: as §1
[10] = target: RNA-directed RNA polymerase (Hepacivirus hominis, UniProt O39930); experiment: Inhibition of HCV RNA polymerase
[11] = Cytotoxicity against human HuH7-CMV-Luc cells assessed as reduction in cell proliferation after 3 days by 5-bromo-2'-deoxyuridine incorporation assay; assay type: cell-based, Huh-7
Procedure, shortened: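 Huh7 cells at 1,500 cells/well, five serial compound dilutions in triplicate, 3 days of incubation. Proliferation was quantified as BrdU incorporation into DNA by ELISA.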

Hepatitis C virus [12] = experiment: Antiviral activity against HCV genotype 1b infected in human HuH7 cells assessed as inhibition of viral replication after 3 days by luciferase reporter gene assay; assay type: functional, organism-based, Hepacivirus hominis; details: Huh-7, 72 h
Procedure, shortened: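 HCV 1b subgenomic luciferase replicon (Huh7-luc, clone ET, adaptive mutations E1202G, T1280I, K1846T). 2,500 cells were incubated with compound over a 9-point, 1/4 dilution series for 3 days. Replication was read as luciferase activity.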

CYP3A4 = CYP3A4 (Homo sapiens, UniProt P08684); experiment: Drug metabolism in baculovirus infected insect cell microsomes expressing human CYP3A4 assessed as CYP3A4-mediated half life at 22.7 uM; assay type: ADME
Procedure, shortened: (§2)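 Incubation at 22.7 µM with human CYP3A4 supersomes. Intrinsic clearance (µL/min.pmol P450) and half-life (min) were determined.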

Cytochrome P450 3A4 = Cytochrome P450 3A4 (Homo sapiens, UniProt P08684); experiment: Drug metabolism in baculovirus infected insect cell microsomes expressing human CYP3A4 assessed as CYP3A4-mediated intrinsic clearance per pmol CYP3A4 at 22.7 uM; assay type: ADME; details: recombinant enzyme; procedure, shortened: as §2
Hepatitis C virus [13] = experiment: Antiviral activity against HCV genotype 1a infected in homozygous cDNA-uPA chimeric SCID mouse bearing humanized hepatocytes assessed as change in HCV RNA level in serum at 100 mg/kg, po qd administered through gavage for 7 days by RT-PCR method; assay type: functional, Hepacivirus hominis, subtype 1a, Hepatocyte
Procedure, shortened: (§3)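 Male chimeric SCID cDNA-uPA+/+ mice with human hepatocyte liver (≥70% replacement by blood human albumin) and serum HCV RNA >1.0×10^6 copies/mL the week before dosing. Oral gavage for 7 days in 20% HP-β-CD, 50-200 mg/kg QD or BID. Serum sampled pre-dose on days 1, 2, 3, 5 and 7. Real-time PCR; mean change in log10 copies/mL, day 7 vs day 1 pre-dose.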

Hepatitis C virus [14] = experiment: Antiviral activity against HCV genotype 3a infected in homozygous cDNA-uPA chimeric SCID mouse bearing humanized hepatocytes assessed as reduction in HCV RNA level in serum administered through oral gavage once daily for 7 days by RT-PCR method; assay type: functional, organism-based; details: Hepacivirus hominis, Hepatocyte; procedure, shortened: as §3
Hepatitis C virus [15] = experiment: Antiviral activity against HCV genotype 3a infected in homozygous cDNA-uPA chimeric SCID mouse bearing humanized hepatocytes assessed as change in HCV RNA level in serum at 100 mg/kg, po qd administered through gavage for 7 days by RT-PCR method; assay type: functional, Hepacivirus hominis, Hepatocyte; procedure, shortened: as §3
Hepatitis C virus [16] = experiment: Antiviral activity against HCV genotype 3a infected in homozygous cDNA-uPA chimeric SCID mouse bearing humanized hepatocytes assessed as reduction in HCV RNA level in serum administered through oral gavage twice daily daily for 7 days by RT-PCR method; assay type: functional, organism-based; details: Hepacivirus hominis, Hepatocyte; procedure, shortened: as §3
Hepatocyte [17] = experiment: Prodrug conversion in mouse cryopreserved hepatocytes assessed as 2'-deoxy-2'-spirooxetane uridine triphosphate level per million cells at 10 uM after 8 hrs by LC-MS/MS analysis; assay type: ADME, cell-based
Procedure, shortened: (§4)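 Plated cryopreserved hepatocytes (study B) incubated with 10 µM unlabeled prodrug for 2, 8 or 24 h. Triphosphate measured in cell lysates and expressed as pmol/million hepatocytes. Quantification limit 2 ng/10^6 cells.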

Hepatocyte [18] = experiment: Prodrug conversion in human cryopreserved hepatocytes assessed as 2'-deoxy-2'-spirooxetane uridine triphosphate level per million cells at 10 uM after 8 hrs by LC-MS/MS analysis; assay type: ADME, cell-based; procedure, shortened: as §4
Hepatocyte [19] = experiment: Prodrug conversion in rat cryopreserved hepatocytes assessed as 2'-deoxy-2'-spirooxetane uridine triphosphate level per million cells at 10 uM after 8 hrs by LC-MS/MS analysis; assay type: ADME, cell-based; procedure, shortened: as §4
Hepatocyte [20] = experiment: Prodrug conversion in mouse cryopreserved hepatocytes assessed as 2'-deoxy-2'-spirooxetane uridine triphosphate level per million cells at 10 uM after 2 hrs by LC-MS/MS analysis; assay type: ADME, cell-based; procedure, shortened: as §4
[21] = Prodrug conversion in dog cryopreserved hepatocytes assessed as 2'-deoxy-2'-spirooxetane uridine triphosphate level per million cells at 10 uM after 24 hrs by LC-MS/MS analysis; assay type: ADME, cell-based, Canis lupus familiaris, Hepatocyte; procedure, shortened: as §4
[22] = Prodrug conversion in dog cryopreserved hepatocytes assessed as 2'-deoxy-2'-spirooxetane uridine triphosphate level per million cells at 10 uM after 8 hrs by LC-MS/MS analysis; assay type: ADME, cell-based, Canis lupus familiaris, Hepatocyte; procedure, shortened: as §4
Hepatocyte [23] = experiment: Prodrug conversion in human cryopreserved hepatocytes assessed as 2'-deoxy-2'-spirooxetane uridine triphosphate level per million cells at 10 uM after 24 hrs by LC-MS/MS analysis; assay type: ADME, cell-based; procedure, shortened: as §4
Hepatocyte [24] = experiment: Prodrug conversion in mouse cryopreserved hepatocytes assessed as 2'-deoxy-2'-spirooxetane uridine triphosphate level per million cells at 10 uM after 24 hrs by LC-MS/MS analysis; assay type: ADME, cell-based; procedure, shortened: as §4
Hepatocyte [25] = experiment: Prodrug conversion in human cryopreserved hepatocytes assessed as 2'-deoxy-2'-spirooxetane uridine triphosphate level per million cells at 10 uM after 2 hrs by LC-MS/MS analysis; assay type: ADME, cell-based; procedure, shortened: as §4
[26] = Prodrug conversion in dog cryopreserved hepatocytes assessed as 2'-deoxy-2'-spirooxetane uridine triphosphate level per million cells at 10 uM after 2 hrs by LC-MS/MS analysis; assay type: ADME, cell-based, Canis lupus familiaris, Hepatocyte; procedure, shortened: as §4
Hepatocyte [27] = experiment: Prodrug conversion in rat cryopreserved hepatocytes assessed as 2'-deoxy-2'-spirooxetane uridine triphosphate level per million cells at 10 uM after 24 hrs by LC-MS/MS analysis; assay type: ADME, cell-based; procedure, shortened: as §4
Hepatocyte [28] = experiment: Prodrug conversion in rat cryopreserved hepatocytes assessed as 2'-deoxy-2'-spirooxetane uridine triphosphate level per million cells at 10 uM after 2 hrs by LC-MS/MS analysis; assay type: ADME, cell-based; procedure, shortened: as §4

Sequence of RNA-directed RNA polymerase (O39930 whole entry): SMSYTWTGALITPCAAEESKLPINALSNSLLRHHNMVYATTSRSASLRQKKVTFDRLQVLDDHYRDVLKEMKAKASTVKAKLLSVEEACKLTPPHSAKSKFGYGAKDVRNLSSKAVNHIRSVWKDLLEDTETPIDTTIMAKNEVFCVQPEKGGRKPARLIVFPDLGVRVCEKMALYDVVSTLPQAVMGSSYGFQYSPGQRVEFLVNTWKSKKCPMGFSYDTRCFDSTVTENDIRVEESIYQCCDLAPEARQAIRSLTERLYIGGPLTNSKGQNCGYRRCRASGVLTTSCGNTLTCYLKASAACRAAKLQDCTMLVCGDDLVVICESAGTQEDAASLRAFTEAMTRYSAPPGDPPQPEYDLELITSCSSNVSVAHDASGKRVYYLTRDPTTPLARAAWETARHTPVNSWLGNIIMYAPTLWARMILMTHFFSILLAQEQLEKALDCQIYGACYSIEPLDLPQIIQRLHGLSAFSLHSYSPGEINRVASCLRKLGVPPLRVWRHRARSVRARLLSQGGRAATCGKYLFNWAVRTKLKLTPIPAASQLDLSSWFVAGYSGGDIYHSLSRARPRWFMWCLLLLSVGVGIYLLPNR
Sequence of CYP3A4 (P08684 whole entry): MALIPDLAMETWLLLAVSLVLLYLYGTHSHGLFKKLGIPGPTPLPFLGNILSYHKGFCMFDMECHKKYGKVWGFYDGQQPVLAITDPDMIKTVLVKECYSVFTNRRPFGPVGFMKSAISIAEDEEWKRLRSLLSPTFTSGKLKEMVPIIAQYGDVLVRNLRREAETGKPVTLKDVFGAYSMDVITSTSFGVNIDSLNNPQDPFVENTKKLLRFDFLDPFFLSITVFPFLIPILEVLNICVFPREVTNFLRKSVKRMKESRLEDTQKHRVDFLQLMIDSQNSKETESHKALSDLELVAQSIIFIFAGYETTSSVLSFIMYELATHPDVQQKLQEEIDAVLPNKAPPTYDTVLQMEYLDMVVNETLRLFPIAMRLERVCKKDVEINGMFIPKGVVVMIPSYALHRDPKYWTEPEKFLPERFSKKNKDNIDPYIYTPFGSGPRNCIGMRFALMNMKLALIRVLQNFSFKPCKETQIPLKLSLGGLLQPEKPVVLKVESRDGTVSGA
Sequence of Cytochrome P450 3A4 (P08684 whole entry): as above

SMILES: O=c1ccn([C@@H]2O[C@H](COP(=O)(O)OP(=O)(O)OP(=O)(O)O)[C@@H](O)[C@]23CCO3)c(=O)[nH]1
IC50 [10]: 1000 nM | Ki [10]: 130 nM

SMILES: CCOc1nc(N)nc2c1ncn2[C@@H]1O[C@@H]2CO[P@](=O)(OC(C)C)O[C@H]2[C@@]1(C)F
CC50 at 72 h [11]: > 100000 nM | EC50 (Hepatitis C virus [12]): 300 nM | half-life at 22.7 µM (CYP3A4): 1.27 h | CL (Cytochrome P450 3A4): 0.1 µL/min

SMILES: CC(C)OC(=O)[C@H](C)N[P@](=O)(OC[C@H]1O[C@@H](n2ccc(=O)[nH]c2=O)[C@](C)(F)[C@@H]1O)Oc1ccccc1 [SOFOSBUVIR]
Activity (Hepatitis C virus [13]): -2.14 | Activity (Hepatitis C virus [14]): Dose-dependent effect | Activity (Hepatitis C virus [15]): -0.97 | Activity (Hepatitis C virus [16]): Dose-dependent effect

SMILES: CCCCOC(=O)[C@H](C)NP(=O)(OC[C@H]1O[C@@H](n2ccc(=O)[nH]c2=O)[C@@]2(CCO2)[C@@H]1O)Oc1ccccc1 (stereo partly drawn)
Drug metabolism (Hepatocyte [17]): 0.066 pmol | CC50 at 72 h [11]: > 100000 nM | Drug metabolism (Hepatocyte [18]): 0.257 pmol | Drug metabolism (Hepatocyte [19]): 0.058 pmol | Drug metabolism (Hepatocyte [20]): 0.028 pmol | Drug metabolism [21]: 0.007 pmol | Drug metabolism [22]: 0.021 pmol | Drug metabolism (Hepatocyte [23]): 0.173 pmol | Drug metabolism (Hepatocyte [24]): 0.023 pmol | Drug metabolism (Hepatocyte [25]): 0.044 pmol | Drug metabolism [26]: 0.01 pmol | Drug metabolism (Hepatocyte [27]): 0.013 pmol | Drug metabolism (Hepatocyte [28]): 0.025 pmol

The next lines start with the values.

Drug metabolism [1]: metabolite_detected | Drug metabolism (Hepatocyte [2]): metabolite_detected | Drug metabolism (Hepatocyte [3]): metabolite_detected | Drug metabolism (Hepatocyte [4]): metabolite_detected | Drug metabolism (Hepatocyte [5]): metabolite_detected
SMILES: O=c1ccn([C@@H]2O[C@H](COP(=O)(O)O)[C@@H](O)[C@]23CCO3)c(=O)[nH]1

Drug metabolism (Hepatocyte [6]): metabolite_detected | Drug metabolism [7]: metabolite_detected | Drug metabolism (Hepatocyte [8]): metabolite_detected | Drug metabolism (Hepatocyte [9]): metabolite_detected
SMILES: O=c1ccn([C@@H]2O[C@H](CO)[C@@H](O)[C@]23CCO3)c(=O)[nH]1

Drug metabolism [1]: metabolite_detected | Drug metabolism (Hepatocyte [6]): metabolite_detected | Drug metabolism [7]: metabolite_detected | Drug metabolism (Hepatocyte [8]): metabolite_detected | Drug metabolism (Hepatocyte [4]): metabolite_detected | Drug metabolism (Hepatocyte [9]): metabolite_detected
SMILES: O=c1ccn([C@@H]2O[C@@H]3COP(=O)(O)O[C@H]3[C@]23CCO3)c(=O)[nH]1
